Data set [1] addresses Aldo-keto reductase family 1 member B1 (Rattus norvegicus, UniProt P07943). The data set is described as follows: Inhibition of Wistar rat lens ALR2 assessed as reduction in NADPH oxidation using D,L-glyceraldehyde and NADPH as substrate preincubated for 10 mins followed by substrate addition and measured for 4 mins by spectrophotometric analysis. The class given is tissue-based.

Data set [2] concerns the target Aldo-keto reductase family 1 member A1 (Rattus norvegicus, UniProt P51635). Put plainly: Inhibition of Wistar rat kidney ALR1 assessed as reduction in NADPH oxidation using sodium D-glucuronate and NADPH as substrate preincubated for 10 mins followed by substrate addition and measured for 4 mins by spectrophotometric analysis. The class given is tissue-based.
A further data set is filed under the species Rattus norvegicus. The data set is described as follows: Selectivity index, ratio of IC50 for Wistar rat kidney ALR1 to IC50 for Wistar rat lens ALR2. In outline: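 Aldose reductases (ALR2, ALR1) prepared from Wistar rats (200-250 g). NADPH loss followed at 340 nm for 4 min after substrate start, following 10 min preincubation. ALR2: pH 6.2 phosphate, 30 °C, NADPH 0.10 mM, D,L-glyceraldehyde 10 mM. ALR1: pH 7.2, 37 °C, NADPH 0.12 mM, D-glucuronate 20 mM. 0.5% DMSO; non-enzymatic rate subtracted. IC50 from log dose-response with ≥3 concentrations (20-80% inhibition), triplicate.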

For data set [3], the target named is Aldo-keto reductase family 1 member B1 (Rattus norvegicus) (UniProt P07943). Put plainly: Noncompetitive inhibition of Wistar rat lens ALR2 at 0.025 mM using varying level of D,L-glyeraldehyde as substrate in presence of NADPH by double reciprocal plot analysis. Format: tissue-based. In short, it runs like this:
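Rat ALR2 kinetics run under the assay conditions with inhibitor at 10 and 5 nM. Either D,L-glyceraldehyde varied (7.5-0.94 mM) with cofactor 0.025 mM, or NADPH varied (25-3.125) with glyceraldehyde 2.5 mM. Mode assigned from double-reciprocal plots.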

The nature of data set [4]: Antioxidant activity assessed as DPPH radical scavenging activity at 10 uM after 30 mins by spectrophotometric analysis. The class given is functional. In short, it runs like this: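 DPPH in methanol (1 mL, 0.025 mg/mL) plus methanol 1.9 mL and compound in methanol, final 100, 50 and 10 µM; absorbance at 517 nm. Scavenging % = 1 − (A_sample − A_blank)/A_control, where the blank is compound without DPPH. Trolox reference.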
Background: DPPH is a stable violet radical that fades when it is reduced.

The next data set concerns Brain. Put plainly: Antioxidant activity in rat brain assessed as inhibition of lipid peroxidation at 50 to 100 uM by TBARS assay. Particulars: dose 50-100 µM. The class given is functional, tissue-based. In outline:
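Rat brain freshly homogenized in ice-cold saline and centrifuged; supernatant protein measured by Coomassie. Hydroxyl radical-driven lipid peroxidation read as MDA/TBARS with a commercial kit.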

Data set [5] deals with Mus musculus. The data set is described as follows: Antioxidant activity in STZ-induced diabetic Kunming mouse assessed as reduction in liver MDA level at 80 mg/kg, po administered daily via gavage for 8 weeks and measured at 6 hrs post-final drug dose relative to STZ-treated group. Format: functional. The note with it: 1344 h.
In data set [6] the test system is Mus musculus. The data set is described as follows: Antioxidant activity in STZ-induced diabetic Kunming mouse assessed as reduction in liver MDA level at 160 mg/kg, po administered daily via gavage for 8 weeks and measured at 6 hrs post-final drug dose relative to STZ-treated group. The class given is functional. Particulars: 1344 h.
The subject of data set [7] is Mus musculus. The data set is described as follows: Antioxidant activity in STZ-induced diabetic Kunming mouse assessed as increase in SOD level in kidney at 160 mg/kg, po administered daily via gavage for 8 weeks and measured at 6 hrs post-final drug dose. Format: functional.
Data set [8] relates to Mus musculus. Put plainly: Antioxidant activity in STZ-induced diabetic Kunming mouse assessed as increase in GSH level in kidney at 80 mg/kg, po administered daily via gavage for 8 weeks and measured at 6 hrs post-final drug dose by microplate reader analysis. The class given is functional.
Data set [9] concerns Mus musculus. Put plainly: Antioxidant activity in STZ-induced diabetic Kunming mouse assessed as increase in GSH level in kidney at 80 mg/kg, po administered QD via gavage for 4 weeks and measured at 6 hrs post-final drug dose by microplate reader analysis. The class given is functional.
Data set [10] deals with Mus musculus. The data set is described as follows: Antidiabetic activity in STZ-induced Kunming mouse model of diabetes assessed as reduction in blood glucose level at 160 mg/kg, po administered daily via gavage for 8 weeks and measured at week 4. Format: functional. Particulars: 672 h, time 4 weeks.
Data set [11] deals with Mus musculus. Put plainly: Antidiabetic activity in STZ-induced Kunming mouse model of diabetes assessed as reduction in blood glucose level at 160 mg/kg, po administered daily via gavage for 8 weeks and measured at week 6. Format: functional. Particulars: 1008 h, time 6 weeks.
Data set [12] concerns Mus musculus. Put plainly: Antidiabetic activity in STZ-induced Kunming mouse model of diabetes assessed as reduction in blood glucose level at 80 mg/kg, po administered daily via gavage for 8 weeks and measured at week 2. The class given is functional. The note with it: 336 h, time 2 weeks.
Data set [13] concerns Mus musculus. The data set is described as follows: Antidiabetic activity in STZ-induced Kunming mouse model of diabetes assessed as reduction in blood glucose level at 80 mg/kg, po administered daily via gavage for 8 weeks and measured at week 6. Format: functional. Particulars: 1008 h, time 6 weeks.
In data set [14] the test system is Mus musculus. Put plainly: Reno-protective activity in STZ-induced Kunming mouse model of diabetes assessed as urinary total protein excretion at 80 mg/kg, po administered daily via gavage for 8 weeks and measured at week 6 relative to control. The class given is functional. Particulars: time 6 weeks.
In data set [15] the test system is Mus musculus. The data set is described as follows: Reno-protective activity in STZ-induced Kunming mouse model of diabetes assessed as urinary total protein excretion at 160 mg/kg, po administered daily via gavage for 8 weeks and measured at week 6 relative to control. The class given is functional. The note with it: time 6 weeks.
Another data set concerns HEK-293T. Put plainly: Cytotoxicity against human HEK293T cells at 25 to 200 uM measured after 24 hrs by MTT assay. Format: cell-based. Particulars: dose 25-200 µM. In outline:
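293T cells seeded at 1×10^5/well and exposed to 25, 50, 100 and 200 for 24 h at 37 °C; viability by MTT kit.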

Data set [16] has as its system Mus musculus. Put plainly: Reno-protective activity in STZ-induced Kunming mouse model of diabetes assessed as reduction in urinary total protein excretion at 80 mg/kg, po administered QD via gavage for 4 weeks and measured at week 2 to 4. Particulars: time 2-4 weeks. The class given is functional, organism-based.
Data set [17] has as its system Mus musculus. The data set is described as follows: Antidiabetic activity in STZ-induced Kunming mouse model of diabetes assessed as improvement in glucose tolerance at 80 mg/kg, po QD administered via gavage and measured for 120 mins by intraperitoneal GTT.

Activity calls are given as the source filed them. No cut-off for these calls is given here.

Aldo-keto reductase family 1 member A1, sequence (P51635 whole entry, looked up): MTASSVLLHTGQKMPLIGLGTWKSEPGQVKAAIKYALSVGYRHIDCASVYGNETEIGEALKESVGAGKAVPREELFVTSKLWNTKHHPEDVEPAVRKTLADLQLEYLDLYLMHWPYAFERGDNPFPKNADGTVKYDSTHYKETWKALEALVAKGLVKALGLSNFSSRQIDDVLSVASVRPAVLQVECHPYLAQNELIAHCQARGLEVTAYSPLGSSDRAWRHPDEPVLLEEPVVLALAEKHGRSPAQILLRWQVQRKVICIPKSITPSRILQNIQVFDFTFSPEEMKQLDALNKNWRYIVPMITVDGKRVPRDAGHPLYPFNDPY

The IC50 is the midpoint of a concentration-inhibition curve. As a reminder, the inhibition in vivo is the change of the read-out against control, counted positive when it falls. Regarding `COc1cc(/C=C/c2cccc3c2oc(=O)n3CC(=O)O)ccc1O`, the figures for the IC50 in data set [1] and in data set [2] were 6.9 nM and 4900 nM, respectively. For the same compound, the Ratio IC50 in the data set filed under Rattus norvegicus was 710. Moreover, the inhibition result in data set [3] is “Active”. Also, the Activity was 22.7% in data set [4]; 38% in the data set on Mus musculus [7]; 170% in the data set on Mus musculus [8]; 150% in the data set on Mus musculus [9]; 50% in the data set with Mus musculus [14]; 36% in the data set with Mus musculus [15]. The Activity entry in the data set on HEK-293T was “Non-Toxic”. The outcome in the data set with Brain, in the data set on Mus musculus [16] and with Mus musculus [17] was Active. For the same compound, the values for the inhibition in vivo at 80 mg/kg in the data set with Mus musculus [5], with Mus musculus [12] and with Mus musculus [13] were 67%, 18% and 19%, respectively. Moreover, the figures for the inhibition in vivo at 160 mg/kg with Mus musculus [6], in the data set with Mus musculus [10] and with Mus musculus [11] were 45%, 23% and 19%, respectively.

The values are drawn from ChEMBL document CHEMBL4732211, “Multifunctional agents based on benzoxazolone as promising therapeutic drugs for diabetic nephropathy” (Eur J Med Chem, 2021).
